Results pooled from the literature.
Each line is one published result; the experiments were not run side by side.
Observed: cell growth or viability

CCn1c2ccccc2c2cc(/C=C/C(=O)c3cc4c(ccc5ccccc54)oc3=O)ccc21 — IC50 (NRK-52E; MTT; 24 h): 82.7 µM
O=C(O)C(c1c[nH]c2ccccc12)c1c[nH]c2ccccc12 — IC50 (KG-1; 48 h): > 20 µM
CCn1c2ccccc2c2cc(/C=C/C(=O)c3cc4ccccc4oc3=O)ccc21 — IC50 (NRK-52E; MTT; 24 h): 94.6 µM
CC1=C(O)C(=O)C=C2C1=CC=C1[C@@]2(C)CC[C@@]2(C)[C@@H]3C[C@](C)(C(=O)OCCCBr)CC[C@]3(C)CC[C@]12C — IC50 (Bel-7402; MTT; 48 h): 0.72 µM
CC(C)C[C@H](NC(=O)[C@H](Cc1ccccc1)NC(=O)c1cnccn1)B(O)O — IC50 (KG-1; ATP luminescence): 0.0048 µM
COc1cc(N2CCC(N3CCN(C)CC3)CC2)ccc1Nc1ncc(Cl)c(Nc2ccccc2S(=O)(=O)C(C)C)n1 — IC50 (Rh18; 72 h): 0.27 µM
CC1=C(O)C(=O)C=C2C1=CC=C1[C@@]2(C)CC[C@@]2(C)[C@@H]3C[C@](C)(C(=O)OCCCO)CC[C@]3(C)CC[C@]12C — IC50 (Bel-7402; MTT; 48 h): 0.58 µM
CC(C)n1cc(C(c2ccc(/C=C/C(=O)O)s2)c2cn(C(C)C)c3ccccc23)c2ccccc21 — IC50 (KG-1; 48 h): > 5 µM
CC1=C(O)C(=O)C=C2C1=CC=C1[C@@]2(C)CC[C@@]2(C)[C@@H]3C[C@](C)(C(=O)OCCO)CC[C@]3(C)CC[C@]12C — IC50 (Bel-7402; MTT; 48 h): 0.68 µM
CC(C)[C@H](N)C(=O)N1CCC[C@H]1B(O)O — IC50 (MOLM-13; ATP luminescence; 48 h): 0.12 µM
Cc1ccc2c(c1)c(C(c1ccc(/C=C/C(=O)O)s1)c1cn(C(C)C)c3ccc(C)cc13)cn2C(C)C — IC50 (KG-1; 48 h): > 5 µM
CCn1c2ccccc2c2cc(C3CC(c4cc5ccccc5oc4=O)=NN3c3ccccc3)ccc21 (stereo not drawn) — IC50 (NRK-52E; MTT; 24 h): 103 µM
C[C@@H](Oc1cc(-c2cnn(C3CCNCC3)c2)cnc1N)c1c(Cl)ccc(F)c1Cl — IC50 (Rh18; 72 h): 0.55 µM
CC1=C(O)C(=O)C=C2C1=CC=C1[C@@]2(C)CC[C@@]2(C)[C@@H]3C[C@](C)(C(=O)OCCCCCO)CC[C@]3(C)CC[C@]12C — IC50 (Bel-7402; MTT; 48 h): 0.59 µM
Cc1cc(Nc2ncc(Cl)c(Nc3ccccc3S(=O)(=O)C(C)C)n2)c(OC(C)C)cc1C1CCNCC1 — IC50 (Rh18; 72 h): 2.34 µM
COc1cc(Nc2nccc(-c3cnn4nc(OC)ccc34)n2)cc(C(F)(F)F)c1 — IC50 (KG-1; ATP luminescence): 0.86 µM
CCn1c2ccccc2c2cc(C3CC(c4cc5c(ccc6ccccc65)oc4=O)=NN3C(C)=O)ccc21 (stereo not drawn) — IC50 (NRK-52E; MTT; 24 h): 81.3 µM
Nc1ncc(-c2cnn(C3CCNCC3)c2)cc1-c1nnc(CC2CC2)o1 — IC50 (MOLM-13; trypan blue; 72 h): 0.184 µM
CCn1c2ccccc2c2cc(C3CC(c4cc5ccccc5oc4=O)=NN3C(N)=O)ccc21 (stereo not drawn) — IC50 (NRK-52E; MTT; 24 h): 28.4 µM
COc1cc(-c2ncn(/C=C\C(=O)OC(C)C)n2)cc(C(F)(F)F)c1 — IC50 (KG-1; 72 h): 0.165 µM
CCn1c2ccccc2c2cc(C3CC(c4cc5c(ccc6ccccc65)oc4=O)=NN3C(N)=O)ccc21 (stereo not drawn) — IC50 (NRK-52E; MTT; 24 h): 59.1 µM
Cn1cc(C(c2ccc(C(=O)O)cc2)c2cn(C)c3ccccc23)c2ccccc21 — IC50 (KG-1; 48 h): > 20 µM
COCCCOC(=O)[C@]1(C)CC[C@]2(C)CC[C@]3(C)C4=CC=C5C(=CC(=O)C(O)=C5C)[C@]4(C)CC[C@@]3(C)[C@@H]2C1 — IC50 (Bel-7402; MTT; 48 h): 0.81 µM
COC(=O)N[C@@H](C)CNc1nccc(-c2cn(C(C)C)nc2-c2cc(Cl)cc(NS(C)(=O)=O)c2F)n1 — IC50 (Malme-3M): 0.0039 µM
CC1=C(O)C(=O)C=C2C1=CC=C1[C@@]2(C)CC[C@@]2(C)[C@@H]3C[C@](C)(C(=O)OCCCCCCO)CC[C@]3(C)CC[C@]12C — IC50 (Bel-7402; MTT; 48 h): 1.22 µM
O=C(O)/C=C/c1ccc(C(c2c[nH]c3ccccc23)c2c[nH]c3ccccc23)s1 — IC50 (KG-1; 48 h): > 20 µM
CCn1c2ccccc2c2cc(C3CC(c4cc5cccc(OC)c5oc4=O)=NN3c3ccccc3)ccc21 (stereo not drawn) — IC50 (NRK-52E; MTT; 24 h): 70.4 µM
Cn1cc(C(c2ccc(/C=C/C(=O)O)s2)c2cn(C)c3ccccc23)c2ccccc21 — IC50 (KG-1; 48 h): > 20 µM
CCn1c2ccccc2c2cc(C3CC(c4cc5c(ccc6ccccc65)oc4=O)=NN3c3cccc(Cl)c3)ccc21 (stereo not drawn) — IC50 (NRK-52E; MTT; 24 h): 57.1 µM
N[C@@H](CC(=O)N1CCN(C(c2ccc(F)cc2)c2ccc(F)cc2)CC1)C(=O)N1Cc2ccccc2C1 — IC50 (KG-1; ATP luminescence; 48 h): 9.31 µM
